In the library only some 2.3% were active in any assay of this set; here they are far more common.
TRPC4 potent: allosteric potentiators of mouse TRPC4 channel | Q9QUQ5 | hit rate 0.42% among 310,000 | B-score at 10 µM | AID 2227 | HEK293 TRPC4beta/mu-opioid, DAMGO EC20, Fluo-4 Ca2+ flux; stronger effect = higher value;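 active means B-score of calcium response area above 5 SD of library B-scores, with initial fluorescence ratio within 5 SD of library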
Target sequence (Q9QUQ5 whole entry, looked up): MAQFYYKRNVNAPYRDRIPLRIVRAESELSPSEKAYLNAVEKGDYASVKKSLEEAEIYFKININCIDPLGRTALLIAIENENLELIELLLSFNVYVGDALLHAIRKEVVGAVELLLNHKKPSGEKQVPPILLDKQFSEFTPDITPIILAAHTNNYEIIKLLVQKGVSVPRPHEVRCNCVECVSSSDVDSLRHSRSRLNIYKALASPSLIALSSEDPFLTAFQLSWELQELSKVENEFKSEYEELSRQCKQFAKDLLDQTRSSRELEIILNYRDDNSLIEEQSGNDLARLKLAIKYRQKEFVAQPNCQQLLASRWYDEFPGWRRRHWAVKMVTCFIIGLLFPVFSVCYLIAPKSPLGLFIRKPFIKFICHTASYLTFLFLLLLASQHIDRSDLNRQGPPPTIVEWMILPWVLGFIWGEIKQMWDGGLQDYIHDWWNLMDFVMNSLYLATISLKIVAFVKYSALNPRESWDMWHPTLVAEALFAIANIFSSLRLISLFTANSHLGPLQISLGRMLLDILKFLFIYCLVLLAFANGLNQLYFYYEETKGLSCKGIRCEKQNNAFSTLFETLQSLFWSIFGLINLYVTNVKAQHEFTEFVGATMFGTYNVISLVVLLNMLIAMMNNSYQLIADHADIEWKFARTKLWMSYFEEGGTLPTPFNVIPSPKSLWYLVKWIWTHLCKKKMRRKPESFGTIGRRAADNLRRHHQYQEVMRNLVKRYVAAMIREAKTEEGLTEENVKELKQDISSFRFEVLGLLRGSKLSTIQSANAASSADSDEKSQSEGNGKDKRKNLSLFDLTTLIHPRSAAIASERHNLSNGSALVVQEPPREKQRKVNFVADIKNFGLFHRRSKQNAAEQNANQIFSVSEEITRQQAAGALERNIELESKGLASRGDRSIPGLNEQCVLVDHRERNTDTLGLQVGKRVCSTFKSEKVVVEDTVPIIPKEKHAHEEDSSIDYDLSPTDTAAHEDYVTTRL
TRPC4 inh: blocks the mouse TRPC4 cation channel. Q9QUQ5. HEK293 TRPC4beta/mu-opioid, DAMGO-evoked Fluo4 calcium flux; stronger effect = lower value. B-score at 10 µM. hit rate 0.39% among 300,000. AID 2247;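 active means B-score over 3 SD under the library average, no early fluorescence shift, positive overall ratio signal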
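Material: HEK293 cells with stable TRPC4beta plus mu-opioid receptor expression / Probe or stimulus: DAMGO in two steps, submaximal then maximal / Compound: single concentration per test compound / Technique: kinetic Fluo4 fluorescence imaging of calcium influx / Read-out: per-well B score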
TRPC6 inh: inhibitors of mouse TRPC6 channel. Q61143. HEK293-TRPC6, membrane potential dye, ACh-evoked depolarization; stronger effect = lower value. B-score at 10 µM. hit rate 1.1% among 310,000;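 active means B-score under library mean minus 3 SD, initial fluorescence not abnormally high, positive integrated signal ratio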;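 further: B-score derived from integrated fluorescence ratio over the kinetic read; more negative B-score means stronger inhibition of depolarization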
TRPC6 act: mouse TRPC6 channel activation; Q61143; HEK293-TRPC6 membrane potential dye fluorescence; stronger effect = higher value; B-score at 10 µM; hit rate 0.13% among 310,000;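 active means B-score of the integrated fluorescence ratio above library mean plus 3 SD, and starting fluorescence ratio within library mean plus 5 SD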;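 further: higher score means more depolarization so channel activation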
TRPC4 act: activators of mouse TRPC4 channel. Q9QUQ5. HEK293 TRPC4beta/mu-opioid, Fluo4 calcium fluorescence; stronger effect = higher value. B-score at 10 µM. hit rate 0.49% among 310,000;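 active means B-score above 5 SD of library B-scores, and initial fluorescence ratio not above library mean plus 5 SD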;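 further: positive B-score marks a calcium rise read as TRPC4 activation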
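System: HEK293 cells stably co-expressing mouse TRPC4beta and mu-opioid receptor; Schedule: Fluo4 dye loading 45 min at room temperature, 110 s recording; Detection: Fluo4 fluorescence, kinetic; Evaluation: B-scored integrated calcium fluorescence ratio; Controls: buffer (low) and maximal DAMGO (high).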
TRPC4 spec 2: second check of whether TRPC6 inhibitors also affect mouse TRPC4; inhibition, % at 10 µM; shares compounds with TRPC6 inh; hit rate 42% among 920; HEK293 TRPC4/MOR, membrane potential dye fluorescence; channel activated by saturating DAMGO dose; AID 2776;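 active means compounds whose fluorescence signal differed from control wells by over 3 SD, either direction, in both duplicate plates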
TRPC4 spec: selectivity of TRPC6 inhibitors: effect on mouse TRPC4. shares compounds with TRPC6 inh. HEK293 TRPC4/mu-opioid, membrane potential fluorescence. hit rate 61% among 920. activity change, negative = inhibition, % at 10 µM. AID 2777;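 active means rise or fall in signal beyond 3 SD of buffer-only wells in both replicate plates, either sign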;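 further: integrated kinetic ratio of fluorescence range over baseline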
HEK293 MPD ctr 2-1: second counter-screen for TRPC6 inhibitors: parental HEK293 cells | shares compounds with TRPC6 inh | parental HEK293 membrane potential dye fluorescence; maximal acetylcholine challenge after compound addition | signal change vs control, % at 10 µM | hit rate 31% among 920;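 active means membrane potential signal moving either way by over 3 SD of the maximum-effect control, in both duplicate plates, meaning non-specific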
HEK293 MPD ctr-1: parental HEK293 nonspecific activity of TRPC6 inhibitors. shares compounds with TRPC6 inh. parental HEK293 membrane potential dye fluorescence. membrane potential signal change, % at 10 µM. hit rate 60% among 920. AID 2780;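 active means membrane potential signal shifting up or down by more than 3 SD of buffer-only wells, on both duplicate plates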
HEK293 MPD ctr-2: counter-screen for TRPC6 modulators: effect in parental HEK293 cells. shares compounds with TRPC6 inh. membrane potential dye fluorescence. membrane potential signal change, % at 10 µM. hit rate 51% among 2,400;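 active means membrane potential signal moves up or down beyond 5 SD from buffer-only wells, on both duplicate plates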
HEK293 MPD ctr 2-2: second counter-screen for TRPC6 modulators: effect in parental HEK293 cells; membrane potential dye fluorescence; after compound, maximal acetylcholine stimulation; hit rate 14% among 2,400; inhibition, % at 10 µM; shares compounds with TRPC6 inh; AID 488926;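 active means membrane potential signal drops by more than 5 SD from the mean control signal, in both duplicate plates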
TRPC4 ctr mod: selectivity of TRPC6 modulators against mouse TRPC4 | shares compounds with TRPC6 inh | HEK293 TRPC4/mu-opioid, membrane potential fluorescence | percent change from control (negative = decrease, positive = increase), % at 10 µM | hit rate 69% among 2,400 | AID 488927;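 active means membrane potential signal moved up or down beyond 5 SD of buffer control wells, in both duplicate plates, actives on both sides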
TRPC4 ctr inh 2: second check of whether TRPC6 modulators also affect mouse TRPC4 | shares compounds with TRPC6 inh | HEK293 TRPC4/mu-opioid, membrane potential dye fluorescence; stimulated with maximal-effect DAMGO | inhibition, % at 10 µM | hit rate 55% among 2,400 | AID 488928;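 active means drop in membrane potential signal beyond 5 SD of the control wells in both duplicate plates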;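 further: TRPC4 counter screen for TRPC6 hits run under conditions tuned for TRPC6 not TRPC4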
TRPC6 inh conf: confirmation of mouse TRPC6 inhibitors. shares compounds with TRPC6 inh. HEK293-TRPC6, membrane potential dye, ACh-evoked depolarization. inhibition, % at 10 µM. hit rate 43% among 3,300. AID 488960;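 active means fluorescence ratio falls more than 5 SD below the full-stimulation control mean, in both duplicate runs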;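 further: integrated fluorescence ratio of peak minus minimum over baseline after agonist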
TRPC6 act conf: confirmation of mouse TRPC6 activators; hit rate 11% among 2,800; shares compounds with TRPC6 inh; activation, % at 10 µM; HEK293-TRPC6 membrane potential dye fluorescence, FDSS; AID 488961;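 active means ratio signal rise beyond 5 SD above unstimulated control wells' mean, seen in both duplicate runs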
Of the large screens only hits and unclear results are named; the others gave an inactive call (follow-up assays come after a bar, where shown).

CC(C)(C)c1ccc(CN2C(=O)CSC2=O)cc1	TRPC6 inh -5.2 | HEK293 MPD ctr-2 inactive | HEK293 MPD ctr 2-2 inactive | TRPC4 ctr mod inactive | TRPC4 ctr inh 2 inactive | TRPC6 inh conf inactive | TRPC6 act conf inactive
NS(=O)(=O)c1ccc(OC(=O)CNC(=O)OCc2ccccc2)cc1	none
Oc1ccccc1Nc1nc(NCc2ccccc2)c2ccccc2n1	none
CCOc1ncccc1C(=O)NCc1ccccc1	none
N=c1c(C(=O)NCc2ccco2)cc2c(=O)n3ccccc3nc2n1CCc1ccccc1	TRPC6 inh -5.81 | HEK293 MPD ctr-2 -80.5% | HEK293 MPD ctr 2-2 inactive | TRPC4 ctr mod -29.5% | TRPC4 ctr inh 2 52.0% | TRPC6 inh conf 45.5% | TRPC6 act conf inactive
Cc1cc(C)n(-c2nc(NCCN(C)C)c3c4c(sc3n2)COC(C)(C)C4)n1	TRPC6 inh -5.39 | HEK293 MPD ctr-2 inactive | HEK293 MPD ctr 2-2 inactive | TRPC4 ctr mod -13.0% | TRPC4 ctr inh 2 44.0% | TRPC6 inh conf inactive | TRPC6 act conf inactive
CCn1cc(C(=O)OCc2ccccc2)c(=O)c2ccc(C)nc21	TRPC6 inh -6 | HEK293 MPD ctr-2 -308% | HEK293 MPD ctr 2-2 inactive | TRPC4 ctr mod -50% | TRPC4 ctr inh 2 48% | TRPC6 inh conf inactive | TRPC6 act conf inactive
Cc1ccc(S(=O)(=O)n2ccc3c2CCCC3=O)cc1	TRPC6 inh -5.07 | HEK293 MPD ctr-2 334.5% | HEK293 MPD ctr 2-2 165.5% | TRPC4 ctr mod 75.5% | TRPC4 ctr inh 2 48.5% | TRPC6 inh conf 88.5%
O=S(=O)(Cc1ccc(Cl)cc1)c1ccccc1-c1nnc(-c2ccc(Cl)cc2)o1	none
CC1CCC(C(C)C)C(OCC[N+](C)(C)C)C1 (centres undefined)	TRPC6 inh -7.7 | TRPC4 spec 2 inactive | TRPC4 spec inactive | HEK293 MPD ctr 2-1 4.5% | HEK293 MPD ctr-1 inactive | TRPC6 inh conf 80% | TRPC6 act conf inactive
O=C(O)c1cccnc1C(=O)N1CCc2c([nH]c3ccccc23)C1C(F)(F)F (centres undefined)	none
COCCCNCCCOc1ccc(Cl)cc1C(C)(C)C	none
CCOC(=O)c1nnn2c1nc(N1CCN(C)CC1)c1ccccc12	TRPC6 inh -8.4 | HEK293 MPD ctr-2 -238% | HEK293 MPD ctr 2-2 74% | TRPC4 ctr mod -42% | TRPC4 ctr inh 2 53% | TRPC6 inh conf 61% | TRPC6 act conf inactive
CCN1CCCC1CNC(=O)c1ccc(Sc2ccccc2Cl)c([N+](=O)[O-])c1 (centres undefined)	TRPC6 inh -7.1 | HEK293 MPD ctr-2 inactive | HEK293 MPD ctr 2-2 inactive | TRPC4 ctr mod inactive | TRPC4 ctr inh 2 44% | TRPC6 inh conf 42% | TRPC6 act conf inactive
COc1ccc(-c2cc(=O)c3ccccc3o2)cc1	none
COc1ccc(CCn2c(=N)c(C(=O)N3CCN(C)CC3)cc3c(=O)n4ccccc4nc32)cc1	TRPC6 inh -7.2 | HEK293 MPD ctr-2 -274% | HEK293 MPD ctr 2-2 84% | TRPC4 ctr mod -50% | TRPC4 ctr inh 2 62% | TRPC6 inh conf 68% | TRPC6 act conf inactive
CN(CC(=O)Nc1ccccc1Cl)C(=O)COC(=O)CN1C(=O)NC2(CCCC2)C1=O	none
NS(=O)(=O)c1ccc(CCNCc2cc(Br)ccc2OCc2ccccc2F)cc1	TRPC6 inh -5.68 | HEK293 MPD ctr-2 inactive | HEK293 MPD ctr 2-2 inactive | TRPC4 ctr mod inactive | TRPC4 ctr inh 2 88.0% | TRPC6 inh conf 56.0% | TRPC6 act conf inactive
COCCCn1c(SCC(=O)Nc2sc3c(c2C#N)CCCC3)nnc1-c1ccncc1	none
CCOC(=O)C1=NN(c2ccc(Cl)cc2)C(c2ccccc2)CC1=O (centres undefined)	TRPC6 inh -7.5 | TRPC4 spec 2 inactive | TRPC4 spec inactive | HEK293 MPD ctr 2-1 inactive | HEK293 MPD ctr-1 inactive | TRPC6 inh conf inactive | TRPC6 act conf inactive
Cc1cc(OCC(=O)Nc2ccc3oc(=O)ccc3c2)ccc1Cl	none
O=C(CSc1nnc(-c2ccco2)n1Cc1ccccc1)OC1CCCCC1	TRPC6 act 11.8 | HEK293 MPD ctr-2 382.5% | HEK293 MPD ctr 2-2 inactive | TRPC4 ctr mod 53.0% | TRPC4 ctr inh 2 52.0% | TRPC6 inh conf inactive | TRPC6 act conf 86.0%
O=C1NC(=Nc2ccccc2Cl)S/C1=C\c1cccc([N+](=O)[O-])c1O	TRPC6 inh -6 | HEK293 MPD ctr-2 inactive | HEK293 MPD ctr 2-2 inactive | TRPC4 ctr mod -12% | TRPC4 ctr inh 2 65% | TRPC6 inh conf inactive | TRPC6 act conf inactive
COc1ccc(-c2cn(-c3ccc(SC(F)F)cc3)c3[n+]2CCC3)cc1OC	TRPC6 inh -6.3 | HEK293 MPD ctr-2 -137% | HEK293 MPD ctr 2-2 128% | TRPC4 ctr mod -20% | TRPC4 ctr inh 2 38% | TRPC6 inh conf 64% | TRPC6 act conf inactive
COC(=O)c1c(N2C(=O)Nc3ccccc3N2O)sc2c1CCCC2	TRPC6 act 12 | HEK293 MPD ctr-2 155% | HEK293 MPD ctr 2-2 inactive | TRPC4 ctr mod 18% | TRPC4 ctr inh 2 inactive | TRPC6 inh conf inactive | TRPC6 act conf 76%
CCCc1nc(NCCO)c(C#N)c2c1CCCC2	none
CN1CCN(C(=O)C2CCN(c3ncc(C(F)(F)F)cc3Cl)CC2)CC1	TRPC6 inh -5.18 | HEK293 MPD ctr-2 inactive | HEK293 MPD ctr 2-2 inactive | TRPC4 ctr mod inactive | TRPC4 ctr inh 2 inactive | TRPC6 inh conf inactive | TRPC6 act conf inactive

Assay outcomes (PubChem BioAssay)
